{"source": "paper PMC4293084", "about": "(Nature communications, 2015)", "key": {"[1]": {"tested_on": "isolated EIC", "details": "cited from earlier work"}, "[2]": {"tested_on": "EI^Q (H189Q)", "assay": "Enzyme kinetic assay", "format": "biochemical, E. coli", "details": "37°C", "method_in_brief": "(§1)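 Wild-type E. coli Enzyme I or its H189Q or H189A active-site mutant, expressed and purified. PEP hydrolysis to inorganic phosphate and pyruvate was followed spectrophotometrically at 37°C with a coupled phosphate-detection kit. Enzymatic velocities at varying PEP were fit to the Michaelis-Menten equation to give Km. For display, velocities were normalised to each fit's maximum velocity.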"}, "[3]": {"tested_on": "EI^A (H189A)", "assay": "Enzyme kinetic assay", "format": "biochemical, E. coli", "details": "37°C", "method_in_brief": "as §1"}, "[4]": {"tested_on": "EI^WT", "assay": "Enzyme kinetic assay", "format": "biochemical, E. coli", "details": "37°C", "method_in_brief": "as §1"}}}
{"smiles": "C=C(OP(=O)(O)O)C(=O)O", "note": "[PEP, phosphoenolpyruvate]", "values": [{"measurement": "Km", "setting": "[1]", "result": "~370", "unit": "µM"}, {"measurement": "Km", "setting": "[2]", "result": "~130", "unit": "µM"}, {"measurement": "Km", "setting": "[3]", "result": "< 50", "unit": "µM"}, {"measurement": "Km", "setting": "[4]", "result": "~330", "unit": "µM"}]}
